Results taken from ChEMBL document CHEMBL1938309, “Stereochemical diversity of AI-2 analogs modulates quorum sensing in Vibrio harveyi and Escherichia coli” (Bioorg Med Chem, 2012).
Calls of active or inactive are those of the source. The rule behind the calls is not given here.

What was measured:
[1] = target: T1, Autoinducer 2-binding periplasmic protein LuxP (Vibrio harveyi, UniProt P54300); test: (§1) Binding affinity to Vibrio harveyi CFP/YFP-tagged LuxP receptor assessed as decrease in FRET ratio
How it was run: (§2)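 Purified CFP-LuxP-YFP chimera, 12.5 µg ml⁻¹, in 25 mM sodium phosphate pH 8, 35 mM NaCl, 1 mM borate; serially diluted compounds (in 0.01 M H2SO4 water), 2.5 µl into 280 µl reaction. FRET ratio 527/485 nm; lower ratio indicates binding. EC50 from dose series; standard deviations shown.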

[2] = target: Autoinducer 2-binding periplasmic protein LuxP (Vibrio harveyi) (UniProt P54300); test: as §1; how it was run: as §2
[3] = target: T1, Autoinducer 2-binding periplasmic protein LuxP; test: Antagonist activity at Vibrio harveyi MM32 LuxP receptor assessed as decrease in receptor agonist DPD-induced bioluminescence after 5 hrs 30 mins; type: functional
How it was run: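 V. harveyi MM32 in AB medium with 0.1 μM DPD plus serial dilutions of test compound (in 0.01 M H2SO4 water). Luminescence read as cpm after 5 h 30 min at 30 °C; IC50 by four-parameter sigmoidal non-linear least-squares fitting.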

Escherichia coli [4] = test: Agonist activity at LsrB receptor in LsrF-, LsrG-, luxS-deficient Escherichia coli KX1446 assessed as induction of lsr gene expression at 150 uM after 4.5 to 5 hrs by LacZ reporter gene assay; type: functional
How it was run: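 E. coli KX1446 carrying lsr-lacZ fusion grown in LB; analog diluted from 2 mM stock in 0.01 M H2SO4, final 150 μM, no DPD added. Acid-water and AI-2 controls per series; triplicate independent cultures.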

Escherichia coli [5] = test: Agonist activity at LsrB receptor in LsrF-, LsrG-, luxS-deficient Escherichia coli KX1446 assessed as increase in receptor agonist DPD-induced lsr gene expression at 150 uM after 4.5 to 5 hrs by LacZ reporter gene assay; type: functional
How it was run: (§3)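 E. coli lsr-lacZ reporter KX1446 in LB with overnight culture aliquot; analogs at final 15 or 150 μM added from 2 mM stocks in 0.01 M H2SO4, with 20 µM DPD present. Acid-water and AI-2 controls.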

Escherichia coli [6] = test: Agonist activity at LsrB receptor in LsrF-, LsrG-, luxS-deficient Escherichia coli KX1446 assessed as increase in receptor agonist DPD-induced lsr gene expression at 15 uM after 4.5 to 5 hrs by LacZ reporter gene assay; type: functional; how it was run: as §3
[7] = target: T1, Autoinducer 2-binding periplasmic protein LuxP; test: Agonist activity at Vibrio harveyi MM32 LuxP receptor assessed as induction of bioluminescence after 5 hrs 30 mins; type: functional
How it was run: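 MM32 reporter grown in AB medium; compounds serially diluted in 0.01 M H2SO4 water, without added DPD. Light counted as cpm after 5 h 30 min at 30 °C. EC50 from four-parameter sigmoidal fit by non-linear least squares; error bars are standard deviations.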

Vibrio harveyi = test: Growth inhibition of Vibrio harveyi MM32 at 0.1 mM after 5 hrs; type: organism-based; conditions: in vivo, 100 µM
[8] = target: T1, Autoinducer 2-binding periplasmic protein LuxP; test: Agonist activity at Vibrio harveyi LuxP receptor; type: functional
[9] = Inhibition of […]-deficient Salmonella Typhimurium Met844 Quorum sensing system by lacZ reporter gene assay; parameters: species or system Salmonella enterica subsp. enterica serovar Typhimurium

Sequence of Autoinducer 2-binding periplasmic protein LuxP (Vibrio harveyi) (P54300 whole entry): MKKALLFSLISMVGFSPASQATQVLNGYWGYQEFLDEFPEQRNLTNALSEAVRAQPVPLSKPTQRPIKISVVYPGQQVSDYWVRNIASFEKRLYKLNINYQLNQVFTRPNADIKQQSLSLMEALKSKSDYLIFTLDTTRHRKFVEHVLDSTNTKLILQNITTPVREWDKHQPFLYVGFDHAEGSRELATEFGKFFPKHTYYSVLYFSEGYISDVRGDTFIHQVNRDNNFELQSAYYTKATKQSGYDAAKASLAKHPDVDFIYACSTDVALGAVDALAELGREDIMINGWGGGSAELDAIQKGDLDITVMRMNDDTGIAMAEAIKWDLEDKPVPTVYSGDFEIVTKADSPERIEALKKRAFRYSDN
T1 sequence (P54300 whole entry): as above

Compound	EC50 [1] [µM]	Activity [2]	IC50 [3] [µM]	EC50 [7] [µM]	EC50 [8] [µM]	IC50 [9] [µM]	Activity (Escherichia coli [4])	Activity (Escherichia coli [5])	Activity (Escherichia coli [6])	growth inhibition (GI) (Vibrio harveyi)
CC(=O)C(=O)[C@H](O)[C@@H](C)O	11.6	Dose-dependent effect	160	19.5			inactive	inactive	inactive	Toxic
CC(=O)C(=O)[C@H](O)[C@H](C)O	10	Dose-dependent effect		26.5			inactive			Toxic
CC(=O)C(=O)[C@@H](O)[C@H](C)O	1.87	Dose-dependent effect	57.5	6.21			inactive	Active	Active	Toxic
CC(=O)C(=O)[C@@H](O)[C@@H](C)O (single isomer, unassigned)	0.14	Dose-dependent effect		0.65			inactive			Toxic

More lines, main results first:

EC50 [1] [µM]	Activity [2]	IC50 [3] [µM]	EC50 [7] [µM]	EC50 [8] [µM]	IC50 [9] [µM]	Compound	Activity (Escherichia coli [4])	Activity (Escherichia coli [5])	Activity (Escherichia coli [6])	growth inhibition (GI) (Vibrio harveyi)
0.032			0.076			CC(=O)C(=O)[C@@H](O)CO				Toxic
				30		CC(=O)C(=O)[C@H](O)CO				
				30		O=C(C(=O)C(F)(F)F)[C@@H](O)CO				
					5	CCCCCC(=O)C(=O)[C@@H](O)CO				
